An excerpt weighted towards active compounds, which were near 4.3% of everything screened.
MC4R antag cAMP = blocks human MC4R cAMP signaling; inhibition, % at 6.5 µM; MC4R-expressing cells, MTII-stimulated cAMP, LANCE TR-FRET; actives 0.48% (n = 360,000); P32245; AID 540295;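 active = inhibition above its plate's cutoff, the mean of tested wells on that plate plus 3 SD, cut at about 29% in these data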
Target sequence (P32245 whole entry, looked up): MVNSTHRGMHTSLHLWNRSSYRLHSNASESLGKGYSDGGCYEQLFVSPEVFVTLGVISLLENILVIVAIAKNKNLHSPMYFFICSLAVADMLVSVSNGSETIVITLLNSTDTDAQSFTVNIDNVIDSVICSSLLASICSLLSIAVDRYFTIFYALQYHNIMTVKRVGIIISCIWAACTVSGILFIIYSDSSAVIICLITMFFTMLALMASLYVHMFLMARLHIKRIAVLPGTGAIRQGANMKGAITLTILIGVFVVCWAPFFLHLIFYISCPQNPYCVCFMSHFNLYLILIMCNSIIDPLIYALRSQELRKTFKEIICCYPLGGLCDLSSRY
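System: U2OS cells stably expressing human melanocortin 4 receptor (MC4R). Reagent: Melanotan II challenge after compound preincubation. Doses: 6.5 µM. Times: 30-min compound, 1-h challenge, 1-h detection, room temperature. Measured by: TR-FRET with Eu-cAMP and labeled anti-cAMP, 671 nm. Replicates: singlicate.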
TAAR1 antagonist = antagonists of human TAAR1 | CHO RD-HGA16 TAAR1, Fluo-8 calcium fluorescence, antagonist | inhibition, % at 3 µM | actives 1.5% (n = 360,000) | AID 624466;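 active = inhibition above a per-plate cutoff, the mean inhibition of test compounds on that plate plus 3 SD, cut at about 49% in these data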
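Test system: hTAAR1-expressing CHO RD-HGA16 cells, Gα16-coupled; Probe or stimulus: EC80 β-phenethylamine stimulus; Compound dosing: single nominal final test compound concentration of 3 µM; Timing: 140 s kinetic read after compound, 140 s after agonist; Signal: Fluo-8 calcium-sensitive fluorescence; Measure: % inhibition of agonist calcium response; Controls: DMSO and EC80 PEA controls.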
Beta2AR agonist = human beta-2 adrenergic receptor agonism by FAP; P07550; Am2.2-beta2AR cells, FAP receptor internalization, flow cytometry; response, % (concentration not given with the values); actives 0.43% (n = 340,000); AID 504454;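 active = response above a set limit, near 3 SD of response in nonfluorescent compounds, cut at about 42% in these data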
HTR2A ag = mouse HTR2A agonism via beta-arrestin recruitment | actives 0.66% (n = 360,000) | AID 624169 | activation, % at 7.6 µM | CHO-K1 mHTR2A beta-arrestin complementation, luminescence; percent of 30 µM serotonin response;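 active = activation above a run cutoff, the mean activation of all tested compounds plus 3 SD, cut at about 14% in these data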
TAAR1 agonist = human TAAR1 agonism. CHO RD-HGA16 TAAR1, Fluo-8 calcium fluorescence; vehicle wells 0%, saturating PEA agonist 100%. activation, % at 3 µM. actives 0.99% (n = 360,000). AID 624467;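 active = activation above the mean activation of all test compounds in the run plus 3 SD, cut at about 38% in these data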
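Assay system: CHO-derived RD-HGA16 cells with stable Gα16 and human TAAR1; timing: 17-24 h seeding, 75 min 37 °C dye, 30 min RT; read-out: % activation from peak over basal fluorescence ratio, DMSO-to-PEA scaled; measured by: kinetic Fluo-8 calcium fluorescence; benchmarks: low control DMSO, high control PEA (EC100); doses: 3 µM single concentration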
MC4R ag barr = activates human MC4R beta-arrestin recruitment | P32245 | U2OS MC4R beta-arrestin complementation, luminescence; percent of melanotan II response, DMSO zero | activation, % at 8.9 µM | actives 0.98% (n = 360,000) | AID 540308;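 active = activation above a per-plate cutoff, the mean activation of sample wells on that plate plus 3 SD, cut at about 8% in these data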
Hits are given with their value.

COc1ccc(-n2c(C)cc(/C=N/Nc3nc(N4CCOCC4)nc(N4CCOCC4)n3)c2C)cc1 was read as MC4R antag cAMP inactive, TAAR1 antagonist 50.2, Beta2AR agonist inactive, HTR2A ag inactive, TAAR1 agonist inactive and MC4R ag barr inactive.
Screening COc1nc(NC(C)(C)C)nc(Oc2ccc(=O)n(C)n2)n1 returned MC4R antag cAMP inactive, TAAR1 antagonist inactive, Beta2AR agonist inactive, HTR2A ag inactive, TAAR1 agonist inactive and MC4R ag barr inactive.
Screening O=C(O)CCc1ccc(-c2cccs2)n1CCC(=O)O returned MC4R antag cAMP inactive, TAAR1 antagonist inactive, Beta2AR agonist inactive, HTR2A ag inactive, TAAR1 agonist inactive and MC4R ag barr inactive.
Screening CC1=CC2C(C(O)CC3(C)C2CC(C)C32OCOC23COCO3)C2(C)C/C(=C\O)C(=O)C=C12 (configuration not stated) returned MC4R antag cAMP inactive, TAAR1 antagonist inactive, Beta2AR agonist inactive, HTR2A ag inactive, TAAR1 agonist inactive and MC4R ag barr 29.4.
Cc1ccccc1C(c1ncccc1C)N(C)C(=O)C1CCN(CCOc2ccc(Cl)cc2Cl)CC1 (configuration not stated) was read as MC4R antag cAMP inactive, TAAR1 antagonist inactive, HTR2A ag inactive, TAAR1 agonist inactive and MC4R ag barr 9.2.
Screening COc1cc(/C=C2/SC(=S)N(Cc3ccccc3)C2=O)ccc1O returned MC4R antag cAMP inactive, TAAR1 antagonist inactive, Beta2AR agonist inactive, HTR2A ag inactive, TAAR1 agonist 44 and MC4R ag barr inactive.
`Cc1ccc(SCc2ccc(C(=O)Nc3cc([N+](=O)[O-])ccc3C)cc2)cc1` gave MC4R antag cAMP inactive, TAAR1 antagonist inactive, Beta2AR agonist inactive, HTR2A ag inactive, TAAR1 agonist inactive and MC4R ag barr 23.
For CCOc1ccc(NC(=O)CN(C)C(=O)c2c(C)nn(-c3ccc(F)cc3)c2Cl)cc1OCC the results were MC4R antag cAMP inactive, TAAR1 antagonist inactive, Beta2AR agonist inactive, HTR2A ag inactive, TAAR1 agonist inactive and MC4R ag barr inactive.
Oc1ccc(Cl)cc1CNCc1ccc(Cl)nc1 was read as MC4R antag cAMP inactive, TAAR1 antagonist inactive, Beta2AR agonist inactive, HTR2A ag inactive, TAAR1 agonist 40 and MC4R ag barr inactive.
For CC(=O)Nc1cccc(-c2cc(NC(C)=O)c3ncc(-c4cccc(C(C)=O)c4)n3c2)c1 the results were MC4R antag cAMP inactive, TAAR1 antagonist inactive, HTR2A ag inactive, TAAR1 agonist inactive and MC4R ag barr 8.6.
Clc1ccccc1OCCNc1nc(NCC2CC2)nc2ccsc12 was read as MC4R antag cAMP inactive, TAAR1 antagonist 49, HTR2A ag inactive, TAAR1 agonist inactive and MC4R ag barr inactive.
Screening COc1ccc(C(=O)CCc2ccccc2)c(O)c1 returned MC4R antag cAMP inactive, TAAR1 antagonist inactive, Beta2AR agonist inactive, HTR2A ag inactive, TAAR1 agonist inactive and MC4R ag barr inactive.
N#CC1(NC(=O)COC(=O)C2CCN(S(=O)(=O)c3ccc4c(c3)OCCO4)CC2)CCCCC1 was read as MC4R antag cAMP inactive, TAAR1 antagonist inactive, Beta2AR agonist inactive, HTR2A ag inactive, TAAR1 agonist inactive and MC4R ag barr inactive.
Screening Cc1cccc(OCC(=O)Nc2nonc2NC(=O)COc2cccc(C)c2)c1 returned MC4R antag cAMP inactive, TAAR1 antagonist inactive, Beta2AR agonist inactive, HTR2A ag inactive, TAAR1 agonist inactive and MC4R ag barr inactive.
COc1cc(/C=C/C(=O)c2ccc(C)c([N+](=O)[O-])c2)cc(OC)c1O was read as MC4R antag cAMP inactive, TAAR1 antagonist inactive, Beta2AR agonist inactive, HTR2A ag inactive, TAAR1 agonist 45 and MC4R ag barr inactive.
Screening Cc1noc(C)c1S(=O)(=O)N1CCCN(C(=O)/C=C/c2ccccc2F)CC1 returned MC4R antag cAMP inactive, TAAR1 antagonist inactive, Beta2AR agonist inactive, HTR2A ag inactive, TAAR1 agonist inactive and MC4R ag barr inactive.
CCN(CC(=O)Nc1ccc(NC(C)=O)cc1)C(=O)c1c(C)nn(-c2ccc(F)cc2)c1Cl was read as MC4R antag cAMP inactive, TAAR1 antagonist 54, Beta2AR agonist inactive, HTR2A ag inactive, TAAR1 agonist inactive and MC4R ag barr inactive.
For COC(=O)c1cc(NC(=O)Nc2cccc(Cl)c2)ccc1Cl the results were MC4R antag cAMP inactive, TAAR1 antagonist 60, Beta2AR agonist inactive, HTR2A ag inactive, TAAR1 agonist inactive and MC4R ag barr inactive.

Screens as filed in PubChem BioAssay.
